A selection: hits, their analogues and other compounds. The true share with any hit is near 7.6%.
M1 ag: M1 muscarinic receptor agonists, primary screen, CHO-M1 cells, Fluo-4 calcium, agonist mode; Fluo-4 calcium fluorescence; active compounds read high; B-score at 10 µM; Muscarinic acetylcholine receptor M1; AID 626, 2007; hit rate 3% among 64,000;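 active = fluorescence rise, raw or as B-score row- and column-corrected plate score, outside the 99.7% band of its plate's samples, either direction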
HEK293 NFkB inh: inhibitors of PMA/ionomycin-induced NF-kB reporter, primary screen, antigen receptor NF-kB inhibitor project, cell-based, HEK-293 luciferase reporter, luminescence; hit rate 0.21% among 62,000; inhibition, % at 3 µM; HEK-293 NF-kB luciferase reporter; AID 465, 2006;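 active = inhibition above the mean of all tested compounds plus 3 SD, cut at about 40% in these data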
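Reagent: PMA plus ionomycin mix as NF-kB-activating stimulus. Assay system: NF-kB luciferase reporter HEK-293 cells. Technique: luminescence from luciferase substrate reagent. Incubation: 1 h compound pre-incubation, 16 h PMA/ionomycin at 37 °C. Benchmarks: DMSO only as uninhibited control, 10 µM reference inhibitor as full inhibition. Repeats: tested once.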
DAT uptake mod: changed hDAT dopamine uptake under cocaine IC80, either direction, primary screen, cocaine antagonist project, cell-based, LLC-PK1 hDAT, [14C]-dopamine uptake, MLSMR; LLC-PK1 hDAT cells, [14C]-dopamine uptake with cocaine IC80; actives deviate in either direction; B-score at 10 µM; hit rate 1.3% among 110,000; AID 449768, 2010;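 active = Z score or B-score, a plate-position-corrected score, falls beyond the plate's 99.7% confidence bounds, in either direction; inactive = both scores lie inside the 99.7% bounds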
D1 mod: D1 CRE-luciferase signal change, two-sided – cell-based, HEK293 D1, dopamine EC30, D1 allosteric modulator project, primary screen | D(1A) dopamine receptor (Homo sapiens), P21728 | dopamine EC30 potentiation; actives deviate in either direction | B-score at 10 µM | hit rate 5.9% among 58,000 | AID 641, 2007;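 active = luminescence count or its row- and column-corrected plate score outside the 99.7% band of the plate's sample wells, on either side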
Target sequence (P21728 whole entry, looked up): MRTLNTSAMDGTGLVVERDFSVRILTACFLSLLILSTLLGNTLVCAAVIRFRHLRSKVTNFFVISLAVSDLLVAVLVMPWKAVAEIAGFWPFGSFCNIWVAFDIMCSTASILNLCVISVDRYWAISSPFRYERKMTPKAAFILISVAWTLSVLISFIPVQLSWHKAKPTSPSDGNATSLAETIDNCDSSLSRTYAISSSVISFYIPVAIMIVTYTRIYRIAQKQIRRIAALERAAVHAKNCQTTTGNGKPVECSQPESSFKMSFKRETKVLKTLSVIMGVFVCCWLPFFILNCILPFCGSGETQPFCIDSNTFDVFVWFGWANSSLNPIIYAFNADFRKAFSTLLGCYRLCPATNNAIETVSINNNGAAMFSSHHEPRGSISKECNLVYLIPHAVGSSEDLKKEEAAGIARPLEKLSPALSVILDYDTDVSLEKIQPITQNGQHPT
Jurkat tox 60K: cytotoxicity toward Jurkat T cells, primary screen, cytotoxicity control, cell-based, Jurkat E6.1, 60K MLSMR library; Jurkat E6.1 viability, ATP luminescence, 48 h; inhibition, % at 4 µM; hit rate 1.2% among 56,000;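 active = inhibition above the mean inhibition of all tested compounds plus 3 SD, cut at about 28% in these data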
M1 antagonist: antagonists of rat M1 muscarinic receptor; Muscarinic acetylcholine receptor M1 (Rattus norvegicus), P08482; CHO-M1 cells, Fluo-4 calcium, ACh EC80 antagonist mode; active compounds read low; B-score at 10 µM; hit rate 3.4% among 64,000; AID 628, 2007;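 active = calcium fluorescence response, raw or row-and-column corrected B-score, differing from the plate sample mean either way at a set confidence level, mostly lower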
A number is an active result; . = inactive; / = no result shown.

SMILES | M1 ag | HEK293 NFkB inh | DAT uptake mod | D1 mod | Jurkat tox 60K | M1 antagonist
COc1cccc2c(=O)n(CC(=O)NC3CCCCC3)ccc12 | . | . | . | . | . | .
COc1cc(CC(NC(C)=O)C(=O)NC2CCN(c3nc(C)cc(C)c3C#N)CC2)cc(OC)c1 (stereo not drawn) | . | 56 | / | . | . | .
O=C(NCc1cccnc1)c1ccc(NC(=O)c2ccco2)cc1 | / | / | . | / | / | /
CC(C)(C)OC(=O)N1CCC[C@H]1c1nnc(SCc2ccc(Cl)cc2Cl)o1 | . | . | -2.1 | . | . | .
O=C(NCC1(N2CCOCC2)CCCCC1)c1ccc(Cl)c(S(=O)(=O)NCc2ccco2)c1 | . | . | . | . | . | .
Cn1cc(C(=O)c2ccc(Cl)cc2)cc1-c1nc2ccccc2n1C | . | . | . | . | 42 | .
Cc1ccc(-n2nnnc2SCC(=O)c2cc(C)n(-c3cc(C)on3)c2C)cc1 | . | . | . | . | . | 0.82
CC(C)(C)OC(=O)N1CCC[C@H]1c1nnc(SCc2ccccc2Cl)o1 | . | . | . | . | . | .
O=C(O)CCC(=O)N1CCc2cc(S(=O)(=O)NC3CCCc4ccccc43)ccc21 (stereo not drawn) | . | . | . | . | . | .
CCCc1noc2c1/C(=N\O)CC(CC(C)SCC)C2 (stereo not drawn) | . | . | . | . | . | .
Cc1ccc(CCNC(=O)C2CC(c3ccc(C(F)(F)F)cc3)=NO2)cc1 (stereo not drawn) | / | / | . | / | / | /
O=C(NCc1ccccc1)C1CC(=O)N(c2ccc(OCC(=O)N3CCCC3)cc2)C1 (stereo not drawn) | / | / | . | / | / | /
O=C(Nc1ccc(N2CCCCC2)c(Cl)c1)c1cccnc1 | . | . | . | . | 32.9 | .
Cc1c(C(=O)NCCN2CCOCC2)oc2ccc(S(=O)(=O)N3CCCCCC3)cc12 | . | . | 2 | . | / | .
Cc1cccc(N2CCN(C(=O)C3CCCN(S(=O)(=O)c4cccc5cccnc45)C3)CC2)c1C (stereo not drawn) | 4.61 | . | / | . | . | .
c1ccc(-c2noc(-c3ccc4c(c3)OCO4)n2)nc1 | . | 41 | . | -8.3 | 41 | .
CCOC(=O)N1CCN(C(=O)COc2ccccc2OC)CC1 | . | . | . | . | . | .
CCCCCCCCn1cc(C(C)=O)c(=O)[nH]c1=O | / | / | . | / | / | /
C/C=C/C=[N+](\[O-])C(C)/C(=N/O)c1ccc(F)cc1 (stereo not drawn) | . | . | . | -5.69 | . | .
O=C(Nc1ccc2nc(-c3ccc(Br)o3)[nH]c2c1)c1cccs1 | . | . | . | . | . | .
CS(=O)(=O)N(CC(=O)Nc1ccccc1C(=O)NCCc1ccccc1)c1ccc2c(c1)OCCO2 | / | / | . | / | / | /
Cc1cc(C)c2c(=O)[nH]c(SCC(=O)Nc3ccccc3)nc2n1 | . | . | . | . | . | .
O=C1C2C3CC(C(Br)C3Br)C2C(=O)N1c1ccccn1 (stereo not drawn) | / | / | -7.92 | / | / | /
CCCCOC(=O)CSc1nnc(-c2cc(OC)c(OC)c(OC)c2)o1 | . | . | . | . | . | .
CN1CCN(C2=C(Cl)C(=O)N(c3cccc(Cl)c3)C2=O)CC1 | . | . | . | . | . | .
SMILES | M1 ag | HEK293 NFkB inh | DAT uptake mod | D1 mod | Jurkat tox 60K | M1 antagonist
Cc1ccc2nc(-c3ccccc3)cn2c1 | . | 70.8 | . | / | . | .
O=C(Nc1ccc(Cl)c(Cl)c1)N1CCSC1c1ccco1 (stereo not drawn) | . | . | -2.1 | . | . | .
CCc1nn2cc(-c3ccccc3)nc2s1 | . | . | . | -8.3 | . | .
c1ccc(-c2noc(-c3cccnc3)n2)nc1 | . | . | . | -4.1 | . | .
Cc1cc2n(n1)C(c1sccc1C)Nc1c(C)cccc1-2 (stereo not drawn) | . | . | . | . | . | .
Cc1cc(C)cc(Oc2ccccc2/C=C\C(=O)O)c1 | / | / | . | / | / | /
CCN(CC)C(=O)C1CCCN(Cc2ccc3c(c2)OCO3)C1 (stereo not drawn) | / | / | . | / | / | /
CCOc1cc2[nH]c(=O)n(CC3CCC(C(=O)NC(C)CC)CC3)c(=O)c2cc1OCC (stereo not drawn) | . | . | / | . | . | 1.1
Cc1ccc2cc(C#N)c(NCc3ccco3)nc2c1 | . | . | . | 6.68 | . | .
CCCNC(=O)c1cccc(Cn2nc(C)c(Br)c2C)c1 | . | . | . | -1.66 | . | .
CN(C)c1oc(-c2ccccc2)nc1C#N | / | / | . | / | / | /
O=C(CC(=O)c1ccccc1O)c1cccc(F)c1 | . | . | . | . | 69 | .
CCCn1nc2cc(C(=O)NC3CCc4ccccc43)ccc2c1OCC (stereo not drawn) | / | / | 2.31 | / | / | /
CCN1CCC2(CC1)C(C#N)=C(N)Oc1c2sc2nc(C)cc(C)c12 | . | . | . | . | . | .
COc1ccc2[nH]cc(C(=O)CN(C)CCc3ccc(OC)c(OC)c3)c2c1 | . | / | . | / | / | .
CCN1CCN(c2ncc3c(n2)CC(c2cc(OC)c(OC)c(OC)c2)CC3=O)CC1 (stereo not drawn) | . | . | . | / | 80.4 | .
O=C(CC1(O)C(=O)N(C/C=C/c2ccccc2)c2ccccc21)c1ccccn1 (stereo not drawn) | . | . | . | . | . | 1.9
O=c1[nH]c(SCc2cccc(Cl)c2)nc2c1CCCC2 | . | . | . | . | / | .
Cc1ccc(S(=O)(=O)Nc2nc3ccccc3s2)cc1 | / | / | . | / | / | /
N#CC1=C(N)Oc2cc(N)ccc2C1C1CCCCC1 (stereo not drawn) | . | . | . | . | 84 | .
O=C(C1CC1)N1CCC(c2nc(-c3ccc(S(=O)(=O)NCC4CCCO4)cc3)no2)CC1 (stereo not drawn) | . | . | . | . | 52 | .
CC(C)(C)S(=O)(=O)c1ccccc1C(=O)O | . | . | . | / | . | .
COc1ccc(-c2cc3nc(C)cc(N)n3n2)cc1 | / | / | -8.4 | / | / | /
CC(=O)C1=C(C)NC(SCC(N)=O)=C(C#N)C1c1sccc1C (stereo not drawn) | / | / | 6.9 | / | / | /
CCN1CCN(c2cc(C)c3cc(NC(=O)c4ccc(OC)c(OC)c4)ccc3n2)CC1 | / | / | 2.6 | / | / | /
SMILES | M1 ag | HEK293 NFkB inh | DAT uptake mod | D1 mod | Jurkat tox 60K | M1 antagonist
Clc1ccc(Cn2ncc3c(NCc4ccccc4)ncnc32)cc1 | / | / | . | / | / | /
O=C(Nc1ccc2c(c1)OCO2)c1ccc2nc[nH]c2c1 | / | / | -1.86 | / | / | /
O=C(CSCCO)Nc1ccc(C2CCCCC2)cc1 | . | . | 3.07 | . | . | .
O=c1c2cccnc2[nH]c(=S)n1CCC1=CCCCC1 | . | . | . | / | . | .
CN(c1ccccc1C(=O)O)S(C)(=O)=O | . | . | . | . | . | .
O=C(NC1=NCCS1)c1ccncc1 | . | . | . | . | . | .
O=C(O)c1ccc2c(c1)N(Cc1ccccc1)C(=O)c1ccccc1S2=O (stereo not drawn) | . | . | . | . | . | .
